Experimental data pooled from the literature.
Each line is one published result; the experiments were not run side by side.
ALDH2: Aldehyde dehydrogenase, mitochondrial (ALDH2, Homo sapiens, UniProt P05091)
HDAC11: Histone deacetylase 11 (HDAC11, Homo sapiens, UniProt Q96DB2)
CYP1A2: Cytochrome P450 1A2 (CYP1A2, Homo sapiens, UniProt P05177)
CHRM1: Muscarinic acetylcholine receptor M1 (CHRM1, Homo sapiens, UniProt P11229)

`Cc1cc2c(C(N)=O)c(N)n(-c3c(C)ccc(O)c3C)c2nc1C` has an IC50 of 0.0044 µM (RAF proto-oncogene serine/threonine-protein kinase (RAF1, Homo sapiens, UniProt P04049, Y340D/Y341D); enzyme activity, inhibitor, ADP detection).
`CNC(=O)[C@H](Cc1c[nH]c2ccccc12)NC(=O)[C@@H](CC(=O)NO)CC(C)C` has an IC50 of 0.000129 µM (Collagenase 3 (MMP13, Homo sapiens, UniProt P45452); enzyme activity, inhibitor).
`Nc1nc2c(s1)C(c1ccccc1Cl)CC(=O)N2` (centres unmarked) gave an IC50 of under 10 µM (ALDH2; enzyme activity, inhibitor, fluorescence).
`COc1ccc(N(Cc2csc(-c3ccc(C)cc3)n2)C(=O)CCCCCC(=O)NO)cc1` gave an IC50 of over 10 µM (HDAC11; enzyme activity, inhibitor).
`Cc1ccc(OCC(=O)N[C@@H](Cc2c[nH]c3ccccc23)C(=O)OC(C)C)cc1` has an IC50 of over 50 µM (CYP1A2; enzyme activity, inhibitor; human, liver microsomes; 30 min).
With `CCCN(CCC)S(=O)(=O)c1ccc(C(=O)O)cc1` the IC50 was 1000 µM (Taste receptor type 2 member 14 (TAS2R14, Homo sapiens, UniProt Q9NYV8, S265A); inositol phosphate, antagonist, TR-FRET).
The IC50 of `O=C(CCNC(=O)CNC(=O)CC(c1ccccc1)(c1ccccc1)c1ccccc1)NC[C@@H]1CCCN(Cc2ccc(F)nc2)C1` is reported as over 30 µM (CHRM1; ligand displacement, radioligand; cell membranes).
With `CN(C)CCC=C1c2ccccc2CCc2ccccc21` the IC50 was 2.88 µM (Short transient receptor potential channel 5 (Mus musculus, UniProt Q9QX29); ion current, inhibitor, patch clamp).
`Cc1cccc2c1NC(=O)/C2=C/c1cc(Cl)c(O)c(Cl)c1` has an IC50 of 12.7 µM (ALDH2; enzyme activity, inhibitor, fluorescence).
`CC(C)C[C@H](NC(=O)[C@@H](NC(=O)N[C@@H](Cc1ccccc1)C(=O)O)[C@@H]1CCN=C(N)N1)C(=O)N[C@H](C=O)Cc1ccccc1` gave an IC50 of 0.00777 µM (Chymase (CMA1, Homo sapiens, UniProt P23946); enzyme activity, inhibitor).
`Cn1ccc(-c2ccc(-c3cc(C(=O)O)cc4cc(-c5ccc(C(F)(F)F)cc5)ccc34)cc2)n1` has an IC50 of 10.8 µM (Cytochrome P450 3A4 (CYP3A4, Homo sapiens, UniProt P08684); enzyme activity, inhibitor).
For `O=C(CCNC(=O)CNC(=O)CC(c1ccccc1)(c1ccccc1)c1ccccc1)NC[C@H]1CCCN(Cc2ccc(F)cc2)C1`, the IC50 was 13.9 µM (CHRM1; ligand displacement, radioligand; cell membranes).
With `COc1ccc(N(Cc2csc(-c3ccc(Br)cc3)n2)C(=O)CCCCCC(=O)NO)cc1` the IC50 was over 10 µM (HDAC11; enzyme activity, inhibitor).
With `CCc1cnn2c(NCc3ccc[n+]([O-])c3)cc(N3CCCC[C@H]3CCO)nc12` the IC50 was 0.062 µM (Tyrosine-protein kinase JAK1 (JAK1, Homo sapiens, UniProt P23458); enzyme activity, inhibitor, ELISA).
`CN(C)C(=O)c1cc2cnc(Nc3ccc(-c4ccc5c(=O)cc(N6CCOCC6)oc5c4)cc3)nc2n1C1CCCC1` gave an IC50 of over 100 µM (CYP1A2; enzyme activity, inhibitor, fluorescence; pH 8).
The IC50 of `CCc1oc2ccccc2c1C(=O)c1cc(Br)c(O)c(Br)c1` is reported as 1.54 µM (Solute carrier organic anion transporter family member 1B1 (SLCO1B1, Homo sapiens, UniProt Q9Y6L6); transporter uptake, inhibitor, radiometric; oocytes).
`COc1nc2ccc(Br)cc2cc1[C@@H](c1ccccc1)[C@@](O)(CCN(C)C)c1cccc2ccccc12` has an IC50 of under 10 µM (ALDH2; enzyme activity, inhibitor, fluorescence).
